This is an account of results in ChEMBL document CHEMBL4033796, “4-Amino-7,8-dihydro-1,6-naphthyridin-5(6 H)-ones as Inhaled Phosphodiesterase Type 4 (PDE4) Inhibitors: Structural Biology and Structure-Activity Relationships” (J Med Chem, 2018).

Converted amounts (≈) assume the structure as drawn. The source made the active and inactive calls. The calls are words filed in the database; no cut-off is given here.

The species entered for series [1] is Rattus norvegicus. As to conditions: Sprague-Dawley, 2000 ug/kg.
The subject of series [2] is Rattus norvegicus. The series can be described thus: Antiinflammatory activity in Sprague-Dawley rat LPS-induced neutrophilia model assessed as inhibition of LPS-induced increase in netrophils in bronchoalveolar lavage at 1000 ug/kg, it administered single dose as microspray dosed 1 hr prior to nebulized LPS challenge measured after 4 hrs by flow cytometric analysis. The class given is functional. Summed up:
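Compound was suspended in PBS with 0.2% Tween 80, homogenized, and lower doses were made by 1:10 dilution. Rats (male Sprague-Dawley, 230−280 g, fasted, isoflurane) received 0.2 mL intratracheally by microsprayer, about 1 cm above the carina. Nebulized LPS challenge (30 mL over 40 min) followed 1 h later. BAL neutrophils were counted by flow cytometry 4 h after challenge.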

The species named for series [3] is Rattus norvegicus. The settings on record: Sprague-Dawley, 2000 ug/kg. This is another data set of the same source.
Series [4] in a line: Inhibition of PDE4 in human whole blood PBMC assessed as reduction in LPS-induced TNFalpha production after 24 hrs by ELISA. Put shortly:
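Heparinized whole blood from healthy donors was preincubated with LPS (1 μg/mL final) at 37 °C for 10 min. It was then added to compounds in DMSO and incubated 24 h at 37 °C with agitation, then centrifuged. Serum TNF-α was measured by sandwich ELISA with TMB read-out at 450 nm. Experiments were done 2−3 times and duplicates were averaged.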

A short description of series [5]: Thermodynamic solubility of the compound at 22 degC. Format: physicochemical. The settings on record: read-out: Therm_solubility.
In series [6] the target is 3',5'-cyclic-AMP phosphodiesterase 4B (Homo sapiens, UniProt Q07343). The experiment in a line: Inhibition of recombinant human PDE4B1 using [3H]-cAMP as substrate […] measured after 60 mins by scintillation proximity assay. Put shortly:
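Compounds ranged from 10 μM to 10 pM. The reaction was started with PDE4 enzyme and run 60 min at room temperature with agitation (about 10−20% conversion), then stopped with SPA beads. [3H]-AMP was counted by scintillation.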

A short description of series [7]: Apparent permeability of the compound by PAMPA assay. The class given is physicochemical.
Series [8] in a line: Thermodynamic solubility of the compound at 37 degC.
The subject of series [9] is Lung. The experiment in a line: Drug level in Sprague-Dawley rat lung at 1000 ug/kg, it administered as dry powder measured up to 6 hrs post dose. The settings on record: in vivo, inhaled_or_intranasal, 1 mg/kg. The class given is ADME, tissue-based. Put shortly: (§1)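 Dry powder (5% w/w with lactose) was given intratracheally to rats. Compound was recovered from lung biopsies at times over a 24 h period and expressed as percentage of the total administered dose.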

Series [10] relates to Rattus norvegicus. The experiment in a line: Antiinflammatory activity in Sprague-Dawley rat LPS-induced neutrophilia model assessed as inhibition of LPS-induced increase in netrophils in bronchoalveolar lavage at 100 to 3000 ug/kg, it administered as single dose via dry powder insufflator dosed 1 to 18 hrs prior to nebulized LPS challenge measured after 4 hrs by flow cytometric analysis. The class given is functional. Put shortly:
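Male Sprague-Dawley rats (230−280 g, fasted) were anaesthetized with isoflurane. Micronized compound co-mixed with lactose (5 mg of mix) was insufflated intratracheally through a cannula with 5 mL air. One or 18 h later, LPS solution (30 mL) was nebulized into a chamber over 40 min. After 4 h, BAL was done with 2 × 2 mL PBS and neutrophils were counted by flow cytometry. Controls were lactose alone and fluticasone (10% in lactose).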

Series [11] concerns Mustela putorius furo. The series can be described thus: Toxicity in ferret assessed as emesis at 30 ug/kg, it administered as dry powder co-mixtured with lactose after 1 hr post dose. As to conditions: in vivo, inhaled_or_intranasal, 0.03 mg/kg.
In series [12] the test system is Lung. The experiment in a line: Drug level in Sprague-Dawley rat lung at 1000 ug/kg, it administered as dry powder measured up to 18 hrs post dose. As to conditions: in vivo, inhaled_or_intranasal, 1 mg/kg. The class given is ADME, tissue-based. Put shortly: as §1
Series [13] relates to Rattus norvegicus. The experiment in a line: Pro-inflammatory activity in Sprague-Dawley rat assessed as increase in neutrophils in bronchoalveolar lavage at 3000 ug/kg, it administered as single dose via dry powder insufflator after 18 hrs post dose by flow cytometric analysis relative to basal level. Format: ADME. The settings on record: in vivo, inhaled_or_intranasal, 3 mg/kg. Summed up: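 Fasted male Sprague-Dawley rats (230−280 g) under isoflurane received 5 mg […] co-mixed with lactose, delivered intratracheally by DP-4 insufflator with 5 mL air. 18 h later, LPS (1:100 dilution of 10 mg/mL in PBS; 30 mL) was nebulized in chambers over 40 min. BAL was taken 4 h later and neutrophils were counted by flow cytometry. Lactose-only control.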

Series [14] is described as follows: Volume of distribution at steady state in Sprague-Dawley rat at 500 ug/kg, iv. The class given is ADME. As to conditions: in vivo, 0.5 mg/kg, read-out: Vdss.
Series [15] in a line: Half life in Sprague-Dawley rat at 500 ug/kg, iv. The class given is ADME. The settings on record: in vivo, 0.5 mg/kg.
For series [16], the system named is Rattus norvegicus. The experiment in a line: Pro-inflammatory activity in Sprague-Dawley rat assessed as increase in neutrophils in bronchoalveolar lavage at 1000 ug/kg, it administered as single dose via dry powder insufflator after 18 hrs post dose by flow cytometric analysis relative to basal level. The class given is ADME. As to conditions: in vivo, inhaled_or_intranasal, 1 mg/kg.

Series [17] can be described thus: Cmax in Sprague-Dawley rat at 500 ug/kg, iv. Format: ADME. Set-up: dose 500 ug/kg, route intravenous. As to conditions: in vivo, 0.5 mg/kg.
Series [18] is described as follows: AUC in Sprague-Dawley rat at 500 ug/kg, iv. Format: ADME. The settings on record: in vivo, 0.5 mg/kg.
Series [19] is described as follows: Clearance in Sprague-Dawley rat at 500 ug/kg, iv. The class given is ADME. As to conditions: in vivo, 0.5 mg/kg.
Series [20] concerns Mustela putorius furo. The experiment in a line: Toxicity in it dosed ferret assessed as emesis administered as dry powder co-mixtured with lactose after 1 hr post dose. Format: organism-based. As to conditions: in vivo, inhaled_or_intranasal.
The test system of series [21] is Lung. The experiment in a line: Drug level in Sprague-Dawley rat lung at 1000 ug/kg, it administered as dry powder measured at 6 hrs post dose. The class given is ADME, tissue-based. The settings on record: in vivo, inhaled_or_intranasal, 1 mg/kg. Summed up: as §1
Series [22] relates to Lung. The experiment in a line: Drug level in Sprague-Dawley rat lung at 1000 ug/kg, it administered as dry powder measured over 24 hrs post dose. The class given is ADME, tissue-based. As to conditions: in vivo, inhaled_or_intranasal, 1 mg/kg. Put shortly:
as §1

Series [23] is described as follows: Plasma concentration in Sprague-Dawley rat at 1000 ug/kg, it measured up to 1 hr post dose. The class given is ADME, cell-free. As to conditions: inhaled or intranasal, 1 mg/kg.

Chain of 3',5'-cyclic-AMP phosphodiesterase 4B (Q07343 whole entry): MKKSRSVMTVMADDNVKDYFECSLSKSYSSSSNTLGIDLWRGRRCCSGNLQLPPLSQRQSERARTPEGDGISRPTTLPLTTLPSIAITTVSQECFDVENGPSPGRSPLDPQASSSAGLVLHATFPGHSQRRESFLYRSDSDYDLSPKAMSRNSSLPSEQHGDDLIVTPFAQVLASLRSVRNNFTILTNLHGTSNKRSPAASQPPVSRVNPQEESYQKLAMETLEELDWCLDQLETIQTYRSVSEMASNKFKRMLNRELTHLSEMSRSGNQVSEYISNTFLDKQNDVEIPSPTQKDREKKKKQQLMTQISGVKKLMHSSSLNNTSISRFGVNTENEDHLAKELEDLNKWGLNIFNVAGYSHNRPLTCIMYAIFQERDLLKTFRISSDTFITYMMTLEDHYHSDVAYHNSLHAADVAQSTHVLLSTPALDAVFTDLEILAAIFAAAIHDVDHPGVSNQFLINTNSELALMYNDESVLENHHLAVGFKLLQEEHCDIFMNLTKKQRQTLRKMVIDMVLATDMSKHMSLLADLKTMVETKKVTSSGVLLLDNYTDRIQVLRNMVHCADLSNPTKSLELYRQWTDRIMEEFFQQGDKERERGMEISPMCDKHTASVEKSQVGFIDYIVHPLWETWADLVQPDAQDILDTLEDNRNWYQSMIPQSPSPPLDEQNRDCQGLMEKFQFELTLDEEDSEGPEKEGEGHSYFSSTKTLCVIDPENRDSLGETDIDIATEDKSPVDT

`O=C(Nc1c(Cl)cncc1Cl)c1ccc(OC(F)F)c(OCC2CC2)c1` [ROFLUMILAST]: the inhibition result in the series filed under Rattus norvegicus [1] is “inactive”. Further, in the series with Rattus norvegicus [2], the inhibition in vivo at 1 mg/kg turned out to be 80%. The inhibition entry in the series filed under Rattus norvegicus [3] is “Active”. In addition, the IC50 in series [4] came to 4 nM. Moreover, in series [5], the solubility thermodynamic was 0.52 µg/mL (≈ 1.29 µM).

With `COc1cccc(Nc2cc(-c3cccc(-c4ccc(C(=O)O)cc4)c3)nc3c2C(=O)NCC3)c1`, the IC50 in series [6] is 0.35 nM; in [4], 5.7 nM. In [7], the Papp amounted to 3.5 ×10⁻⁶ cm/s.

Turning to `O=C(O)c1ccc(-c2cccc(-c3cc(Nc4cccc5ncccc45)c4c(n3)CCNC4=O)c2)cc1`, the IC50 is 0.11 nM in series [6] and 0.52 nM in series [4].

`COc1cccc(Nc2cc(-c3ccccc3)nc3c2C(=O)NCC3)c1`: the half-maximal inhibitory concentration (IC50) was 1.6 nM in [6] and 5.4 nM in series [4]. For the same molecule, the Papp in series [7] came out at 2 ×10⁻⁶ cm/s.

As to `COc1cccc(Nc2cc(-c3cccc(Sc4cccc(OC)c4)c3)nc3c2C(=O)NCC3)c1`, the IC50 stood at 1.6 nM in series [6] and 3.4 nM in series [4].

With `O=C1NCCc2nc(-c3ccccc3)cc(Nc3cccc4c3ccc[n+]4[O-])c21`, the values for the IC50 in series [6] and in series [4] were 0.43 nM and 0.47 nM, respectively.

As for `COc1cccc(Nc2cc(-c3cccc(-c4cc(C(=O)O)ccc4O)c3)nc3c2C(=O)NCC3)c1`, the IC50 was 9.6 nM in series [6] and 140 nM in [4].

Consider `O=C1NCCc2nc(-c3cccc(-c4cccc(O)c4)c3)cc(Nc3cccc4ncccc34)c21`, for which the IC50 in series [6] is 0.89 nM; in series [4], 0.5 nM.

Take `COc1cccc(Nc2cc(-c3ccccc3)nc3c2C(=O)NC(C)C3)c1` (stereo not given): the IC50 in series [6] is 120 nM; in [4], 270 nM.

Turning to `COc1cccc(Nc2cc(-c3cccc(-c4cccc(C(=O)NC5CC5)c4)c3)nc3c2C(=O)NCC3)c1`, the concentration for half-maximal inhibition (IC50) in [6] came to 2.1 nM; in series [4], 0.43 nM.

For `O=C(NC1CC1)c1cccc(-c2cccc(-c3cc(Nc4ccnc5ccccc45)c4c(n3)CCNC4=O)c2)c1`, the IC50 in [6] is 0.27 nM; in [4] it was 0.46 nM.

For `O=C1NCCc2nc(-c3ccccc3)cc(Nc3n[nH]c4ncccc34)c21`, the IC50 in series [6] came out at 5.6 nM; in series [4], 3 nM.

On to `N#Cc1cccc(Nc2cc(-c3ccccc3)nc3c2C(=O)NCC3)c1`, for which the IC50 in [6] came out at 3.3 nM; in [4] it was 13 nM.

As for `O=C1NCCc2nc(-c3ccccc3)cc(Nc3cccc4ncccc34)c21`, the concentration for half-maximal inhibition (IC50) in series [6] worked out at 0.96 nM; in series [4], 0.92 nM.

For the molecule `O=C(NC1CC1)c1cccc(-c2cccc(-c3cc(Nc4cccc5ncccc45)c4c(n3)CCNC4=O)c2)c1`, the solubility thermodynamic in [8] is 4 µg/mL (≈ 7.61 µM). In addition, the Drug uptake worked out at 36% with Lung [9], 18% with Lung [12], 20% with Lung [21] and 15% in the series on Lung [22]. Also, the Imax in the series with Rattus norvegicus [10] amounted to 35%. Also, the Activity result is “Non-Toxic” with Mustela putorius furo [11] and “Dose-dependent effect” in the series on Mustela putorius furo [20]. For the same molecule, the “fold change (FC)” value in the series with Rattus norvegicus [13] was 1.3; in the series on Rattus norvegicus [16], 0.7. Also, the Vd in [14] amounted to 3.9 L/kg. Further, in [15], the half-life was 54 min. Moreover, the IC50 in [6] turned out to be 0.17 nM; in series [4], 0.12 nM. In the series on Rattus norvegicus [2], the inhibition in vivo at 1 mg/kg stood at 58%. For the same molecule, the Cmax in series [17] amounted to 118 ng/mL. In addition, the AUC in series [18] stood at 108 ng·h/mL. For the same molecule, the clearance in series [19] worked out at 79 mL/min/kg. In addition, in series [7], the Papp came out at 0.15 ×10⁻⁶ cm/s. The concentration at 1 h in [23] was below 5 ng/mL.

On to `O=C1NCCc2nc(-c3ccc(F)c(F)c3)cc(Nc3cccc4ncccc34)c21`, for which the IC50 in [6] was found to be 0.75 nM; in [4] it was 1.5 nM.

With `COc1cccc(Nc2cc(-c3cccc(-c4cccc(O)c4)c3)nc3c2C(=O)NCC3)c1`, the IC50 in [6] turned out to be 1.8 nM; in series [4], 4.2 nM.

As for `CCOC(=O)c1ccc(-c2cccc(-c3cc(Nc4cccc5ncccc45)c4c(n3)CCNC4=O)c2)cc1`, the 50% inhibitory concentration (IC50) stood at 1.2 nM in series [6] and 0.66 nM in [4].

Take `CN(C)CCCNC(=O)c1cccc(-c2cccc(-c3cc(Nc4cccc5ncccc45)c4c(n3)CCNC4=O)c2)c1`: the IC50 in [6] was 0.11 nM; in [4], 0.36 nM.

`COc1cccc(Nc2cc(-c3cccc(-c4cccc(C(N)=O)c4)c3)nc3c2C(=O)NCC3)c1`: the IC50 in series [6] turned out to be 0.28 nM; in series [4], 2.3 nM.

In the case of `COc1cccc(Nc2cc(-c3cccc(-c4cccc(C(=O)NCCN(C)C)c4)c3)nc3c2C(=O)NCC3)c1`, the half-inhibitory concentration (IC50) turned out to be 0.23 nM in series [6] and 2.8 nM in series [4].
